# Laboratory results published in paper PMC4423566 (Nature communications, 2015).
# Square brackets hold non-standard residues; d marks the D form. Peptide text beside a SMILES is read from it. * marks the point of attachment. X1 = CC(=O)N[C@@H]1[C@@H](O[C@@H]2O[C@H](CO)[C@H](O)[C@H](O)[C@H]2O)[C@@H](O)[C@@H](CO[C@@H]2O[C@H](CO)[C@@H](O[C@@H]3O[C@H](CO)[C@H](O)[C@H](O[C@]4(C(=O)O)C[C@H](O)[C@@H](NC(C)=O)[C@H]([C@H](O)[C@H](O)CO)O4)[C@H]3O)[C@H](O[C@@H]3O[C@@H](C)[C@@H](O)[C@@H](O)[C@@H]3O)[C@H]2NC(C)=O)O[C@@H]1*; Phe(4-CH2SO3H) = N[C@@H](Cc1ccc(CS(=O)(=O)O)cc1)C(=O)O; Mca = COc1ccc2c(CC(=O)*)cc(=O)oc2c1
# What was measured:
# human P-selectin = human P-selectin (Homo sapiens, UniProt P16109); experiment: Biacore binding assay, human P-selectin; conditions: from Kd 22 nM
# mouse P-selectin = mouse P-selectin (Mus musculus, UniProt Q01102); experiment: Biacore binding assay, mouse P-selectin; conditions: printed as fold lower
# L-Sel-Ig = experiment: Biacore binding assay, L-selectin
# In short: (§1)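 Biotinylated test glycopeptide was captured on a streptavidin-coated sensor chip at low (< 5 RU) or high (60 RU) density. P-, L- or E-selectin-Ig was applied at 2.5–60 μg/mL. Kinetic parameters were fitted to a 1:1 binding model. Affinity relative to P-Sel-Ig was estimated by comparing binding at the two capture densities.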
# E-Sel-Ig = experiment: Biacore binding assay, E-selectin
# In short: as §1
# P-selectin [1] = experiment: Microarray binding of glycopeptide mimics to selectin-Ig chimeras; set-up: species or system human and mouse; conditions: selectin-Ig chimeras 5-20 μg/mL, Alexa-488 anti-human IgG
# [2] = Temperature- and pH-dependent stability by RP-HPLC; type: physicochemical
# [3] = molecular target: human L-selectin Fc chimera (Homo sapiens, UniProt P14151); experiment: Flow cytometry, L-selectin Fc chimera binding to human U937; type: cell-based; conditions: read-out: IC50, inhibition of PSGL-1/L-selectin interactions; human leukocytes (human U937)
# E-selectin Fc chimera = experiment: Flow cytometry, E-selectin Fc chimera binding to leukocytes; type: cell-based, human and mouse; conditions: GSnP-6 0 - 30 μM
# In short: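 Cells were heparinized mouse blood (cardiac puncture), citrated human blood, or cultured U937. They were incubated with test compound (0–30 μM) and species-matched selectin Fc chimera (2 μg/mL), then PE anti-Fc (1:100). Read-out was flow-cytometric MFI, expressed as percent inhibition versus PBS control, in triplicate. KPL1 and 4RA10 anti-PSGL-1 antibodies served as specificity checks.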
# [4] = system: human neutrophil and monocyte rolling and arrest on ICAM-1/P-selectin substrate; experiment: In vitro flow assay on ICAM-1/P-selectin substrate under shear; type: cell-based
# In short: (§2)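 Aminosilanized glass was coated with human ICAM-1-Fc plus P- or E-selectin-Fc (5 μg/mL, 1 h). Human blood cells from healthy donors were density-separated and suspended in HEPES-buffered salt solution. Cells were exposed 10 min to PBS or test compound (up to 30 μM), then perfused at 2 dynes/cm2. Video ran 2 min at 7.5 frames/s. Centroids were tracked over 10 s; < 1 μm/s counted as arrested; capture and rolling velocity scored.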
# [5] = system: leukocyte rolling and arrest on substrates coated with ICAM-1 and E-selectin; experiment: In vitro flow assay on ICAM-1/E-selectin substrate under shear; type: cell-based, human; conditions: concentrations as high as 30 μM
# In short: as §2
# [6] = system: leukocyte rolling in cremaster venules; experiment: Intravital microscopy of mouse cremaster, leukocyte rolling; type: in vivo; conditions: 4 μmol/kg IV
# In short: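 Mice under IP ketamine/xylazine/atropine were kept on a 37°C blanket. Test compound (4 μmol/kg in saline) or saline was given through a jugular cannula. The cremaster was superfused with bicarbonate-buffered saline (5% CO2 in N2). Venules 30–40 μm were viewed 15–25 min post-surgical stimulation, seven per mouse. Velocities of 5–10 rolling leukocytes per venule were tracked over 2 s; mean and median were taken.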
# [7] = system: platelet-leukocyte aggregate formation; experiment: Platelet-leukocyte aggregates in human whole blood, dual-label flow cytometry; type: cell-based; conditions: 40 μM, PAR1-activating peptide
# In short: (§3)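 Anticoagulated whole blood was treated with 40 μM test compound at room temperature. Stimulation used PAR1-activating peptide 40 μM (human) or PAR4-activating peptide 200 μM (mouse). Staining was anti-CD42a-PE/anti-CD45-APC (human) or anti-CD41-PE/anti-CD45-APC (mouse). CD45+ neutrophils and monocytes were gated by side scatter and scored as % platelet-positive. Saline and anti-CD62P (5 μg/mL) were controls. Samples were run in triplicate.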
# [8] = system: platelet-leukocyte aggregate formation; experiment: Platelet-leukocyte aggregates in mouse whole blood, dual-label flow cytometry; type: cell-based; conditions: 40 μM, PAR4-activating peptide
# In short: as §3
# [9] = system: platelet-neutrophil binding and platelet aggregation in venules; experiment: TNF-α-induced venular inflammation, cremaster intravital microscopy; type: in vivo; conditions: 3 hr after TNF-α; GSnP-6 4 μmol/kg IV, antibody 75 μg/mouse IV
# In short: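 Male C57BL/6 mice, 6–8 weeks old, received intrascrotal TNF-α (0.5 μg) 3 h before cremaster preparation. Just before imaging, test compound (4 μmol/kg), anti-CD62P or saline was given via jugular cannula. Labels were Dylight 649 anti-CD42b (platelets) and Alexa 488 anti-Gr-1 (neutrophils). Venules 30–45 μm (8–10/mouse, 5 mice) were imaged over 2 min. Platelet signal was taken as AUC normalized to vessel area, reported as median integrated fluorescence.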
# P-selectin [10] = conditions: P-selectin inhibitor; cited from earlier work
# [11] = system: human platelet-monocyte aggregation; conditions: cited from earlier work
# [12] = Biacore, compared with P-selectin
# [13] = fold lower, densities < 5 RU vs 60 RU
structure (smiles),measurement,setting,value
COc1ccc2c(CC(=O)NCCCC[C@H](N)C(=O)N[C@@H](CCC(=O)O)C(=O)N[C@@H](Cc3ccc(CS(=O)(=O)O)cc3)C(=O)N[C@@H](CCC(=O)O)C(=O)N[C@@H](Cc3ccc(CS(=O)(=O)O)cc3)C(=O)N[C@@H](CC(C)C)C(=O)N[C@@H](CC(=O)O)C(=O)N[C@@H](Cc3ccc(CS(=O)(=O)O)cc3)C(=O)N[C@@H](CC(=O)O)C(=O)N[C@@H](Cc3ccccc3)C(=O)N[C@@H](CC(C)C)C(=O)N3CCC[C@H]3C(=O)N[C@@H](CCC(=O)O)C(=O)N[C@H](C(=O)N[C@@H](CCC(=O)O)C(=O)N3CCC[C@H]3C(=O)N[C@@H](CC(C)C)C(=O)O)[C@@H](C)O[C@H]3O[C@H](CO[C@@H]4O[C@H](CO)[C@@H](O[C@@H]5O[C@H](CO)[C@H](O)[C@H](O[C@]6(C(=O)O)C[C@H](O)[C@@H](NC(C)=O)[C@H]([C@H](O)[C@H](O)CO)O6)[C@H]5O)[C@H](O[C@@H]5O[C@@H](C)[C@@H](O)[C@@H](O)[C@@H]5O)[C@H]4NC(C)=O)[C@H](O)[C@H](O[C@@H]4O[C@H](CO)[C@H](O)[C@H](O)[C@H]4O)[C@H]3NC(C)=O)cc(=O)oc2c1 [GSnP-6] (H-K(Mca)E[Phe(4-CH2SO3H)]E[Phe(4-CH2SO3H)]LD[Phe(4-CH2SO3H)]DFLPET(X1)EPL-OH; N-terminus and C-terminus assumed),experimental interaction energy with P-selectin,human P-selectin,-10.5 kcal/mol
same,Kd to murine P-selectin relative to human P-selectin,mouse P-selectin,~ 9 fold
same,binding to L-selectin (in words),L-Sel-Ig; [12],lower affinity
same,affinity of L-Sel-Ig for immobilized GSnP-6 relative to P-Sel-Ig,L-Sel-Ig; [13],~ 25 fold
same,binding to E-selectin (in words),E-Sel-Ig; [12],lower affinity
same,affinity of E-Sel-Ig for immobilized GSnP-6 relative to P-Sel-Ig,E-Sel-Ig; [13],~ 25 fold
same,microarray binding to P-selectin (in words),P-selectin [1],bound to P-selectin more strongly than to E- or L-selectin
same,stability at low pH,"[2]; pH 5, T = 37°C",without observed degradation products
same,stability at high temperature,"[2]; pH 7.5, T = 60°C",without observed degradation products
same,IC50,[3],~30 µM
same,inhibition of E-selectin interactions (in words),E-selectin Fc chimera,not observed
same,inhibition of rolling and arrest,"[4]; 6 μM, human neutrophils and monocytes",80%
same,IC50,"[4]; read-out: IC50, inhibition of neutrophil capture in shear flow, human neutrophils, 2 dynes/cm^2",5 µM
same,leukocyte rolling and arrest on ICAM-1 and E-selectin (in words),[5],did not perturb
same,increase in median rolling velocities vs saline,[6],2 fold
same,mean leukocyte rolling velocity,[6]; 15-25 min after surgical stimulation,74.9 ± 3.4 μm/s
same,inhibition of platelet-monocyte aggregate formation,[7],72%
same,inhibition of platelet-neutrophil aggregate formation,[7],65%
same,inhibition of platelet-monocyte aggregate formation,[8],47%
same,inhibition of platelet-neutrophil aggregate formation,[8],42%
same,"platelet accumulation, median integrated platelet fluorescence (in words)",[9],limited platelet signal
same,platelet aggregation and platelet-PMN binding (in words),[9],significantly reduced
O=C(O)c1c(O)c(Cc2ccc(Cl)cc2)nc2c3c(ccc12)CCCC3 [PSI-697],Kd,P-selectin [10],~200 µM
same,inhibition of human platelet-monocyte aggregation (in words),[11],only weakly inhibits
